What is called IC50 is the midpoint of a concentration-inhibition curve. The term Papp denotes a coefficient for how fast a substance crosses the barrier. Usually bioavailability stands for the share of a dose that reaches the circulation, judged against a reference dose that is usually intravenous. A high value points to much systemic uptake. What is called EC50 is the concentration needed to bring the measured effect to its halfway point. One may read the half-life as how long it takes for the measured level to halve. A lower half-life goes with fast loss.

These results are taken from ChEMBL document CHEMBL4665726, “Development of a selective HDAC inhibitor aimed at reactivating the HIV latent reservoir” (Bioorg Med Chem Lett, 2020).

One series addresses Histone deacetylase 1 (Homo sapiens, UniProt Q13547). The series is described as follows: Inhibition of HDAC1 (unknown origin).
Series [1] in a line: Apparent permeability of the compound. The format is ADME. Particulars: not told.
A short description of series [2]: Unbound clearance in Wistar Han rat at 2 mg/kg, iv or 10 mg/kg, po. The format is ADME, organism-based. Particulars: in vivo.
The nature of series [3]: Oral bioavailability in Wistar Han rat at 10 mg/kg. The format is ADME, organism-based. Particulars: in vivo.
Series [4] deals with T1, Class 1 histone deacetylase (Homo sapiens, UniProt Q13547+O15379+Q92769+Q9BY41). The series is described as follows: Inhibition of Class 1 HDAC in VSV-G-pseudotyped HIV infected human 2C4 cell Jurkat model assessed as reactivation of HIV latency in presence of 0.1% NHS by fluorescent reporter gene assay. The method, boiled down:
(§1)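 Latently infected Jurkat 2C4 cells (HIV latency model) were tested for reactivation of silenced provirus in parallel at two normal human serum levels: 0.1% and 5%. The paired runs gauge the potency shift from plasma protein binding.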
For orientation: Reporter assays use an easily measured gene product as a stand-in for the process of interest.

Series [5] addresses T1, Class 1 histone deacetylase. Nature of the series: Inhibition of Class 1 HDAC in VSV-G-pseudotyped HIV infected human 2C4 cell Jurkat model assessed as reactivation of HIV latency in presence of 5% NHS by fluorescent reporter gene assay. Summed up:
as §1

Series [6] can be described thus: Unbound volume of distribution in Wistar Han rat at 2 mg/kg, iv or 10 mg/kg, po. The format is ADME, organism-based. Particulars: in vivo.
Series [7] is described as follows: Half life in Wistar Han rat at 2 mg/kg, iv or 10 mg/kg, po. Particulars: in vivo. The format is ADME, organism-based.
The target of a further series is Histone deacetylase 3 (Homo sapiens, UniProt O15379). The series is described as follows: Inhibition of HDAC3 (unknown origin).
Chain of Histone deacetylase 3 (O15379 whole entry): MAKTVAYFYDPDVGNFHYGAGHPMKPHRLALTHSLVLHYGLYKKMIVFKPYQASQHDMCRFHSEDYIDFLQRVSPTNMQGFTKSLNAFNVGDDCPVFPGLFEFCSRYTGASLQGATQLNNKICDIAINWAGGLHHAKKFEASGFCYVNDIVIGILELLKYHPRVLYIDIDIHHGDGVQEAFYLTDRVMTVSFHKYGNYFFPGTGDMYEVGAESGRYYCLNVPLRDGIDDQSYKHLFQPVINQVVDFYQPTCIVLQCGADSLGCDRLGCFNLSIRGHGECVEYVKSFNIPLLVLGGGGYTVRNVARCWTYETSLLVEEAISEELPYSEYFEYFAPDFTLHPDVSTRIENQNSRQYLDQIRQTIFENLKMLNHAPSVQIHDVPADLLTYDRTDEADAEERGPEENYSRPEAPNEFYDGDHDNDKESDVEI
Series [8] concerns the target T2, Protein deacetylase HDAC6 (Homo sapiens, UniProt Q9UBN7).
T2 sequence (Q9UBN7 whole entry): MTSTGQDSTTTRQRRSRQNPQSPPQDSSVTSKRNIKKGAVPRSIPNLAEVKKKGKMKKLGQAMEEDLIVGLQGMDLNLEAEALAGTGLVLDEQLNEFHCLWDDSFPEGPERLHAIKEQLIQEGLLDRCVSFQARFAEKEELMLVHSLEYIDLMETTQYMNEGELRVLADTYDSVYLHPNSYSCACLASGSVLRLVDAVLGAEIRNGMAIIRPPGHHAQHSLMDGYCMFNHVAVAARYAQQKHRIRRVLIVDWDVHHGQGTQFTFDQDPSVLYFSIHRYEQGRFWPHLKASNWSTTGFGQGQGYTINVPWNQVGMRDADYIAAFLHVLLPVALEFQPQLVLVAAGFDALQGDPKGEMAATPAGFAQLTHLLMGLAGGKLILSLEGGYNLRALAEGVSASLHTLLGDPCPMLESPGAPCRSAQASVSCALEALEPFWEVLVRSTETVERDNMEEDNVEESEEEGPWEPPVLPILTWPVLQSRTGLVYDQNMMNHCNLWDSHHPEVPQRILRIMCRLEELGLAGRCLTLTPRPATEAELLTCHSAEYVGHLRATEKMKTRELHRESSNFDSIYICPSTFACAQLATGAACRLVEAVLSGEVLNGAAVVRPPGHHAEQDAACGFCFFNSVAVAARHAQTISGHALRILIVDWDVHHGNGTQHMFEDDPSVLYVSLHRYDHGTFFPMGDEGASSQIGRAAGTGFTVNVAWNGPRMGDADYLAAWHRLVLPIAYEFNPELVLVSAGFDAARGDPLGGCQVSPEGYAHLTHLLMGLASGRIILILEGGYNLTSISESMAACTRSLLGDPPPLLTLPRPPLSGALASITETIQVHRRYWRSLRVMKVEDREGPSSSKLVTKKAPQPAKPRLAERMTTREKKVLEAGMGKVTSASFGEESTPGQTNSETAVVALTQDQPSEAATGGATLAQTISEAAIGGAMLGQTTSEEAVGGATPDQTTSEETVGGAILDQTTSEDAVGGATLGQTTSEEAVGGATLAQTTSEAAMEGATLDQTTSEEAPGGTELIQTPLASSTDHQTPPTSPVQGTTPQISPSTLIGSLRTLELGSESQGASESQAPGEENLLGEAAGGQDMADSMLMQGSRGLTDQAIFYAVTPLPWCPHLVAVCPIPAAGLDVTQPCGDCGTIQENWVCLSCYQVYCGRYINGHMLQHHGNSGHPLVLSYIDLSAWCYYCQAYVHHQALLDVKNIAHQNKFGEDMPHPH
Nature of the series: Inhibition of HDAC6 (unknown origin).

The next series has as its target T3, Histone deacetylase 8 (Homo sapiens, UniProt Q9BY41).
T3 sequence (Q9BY41 whole entry): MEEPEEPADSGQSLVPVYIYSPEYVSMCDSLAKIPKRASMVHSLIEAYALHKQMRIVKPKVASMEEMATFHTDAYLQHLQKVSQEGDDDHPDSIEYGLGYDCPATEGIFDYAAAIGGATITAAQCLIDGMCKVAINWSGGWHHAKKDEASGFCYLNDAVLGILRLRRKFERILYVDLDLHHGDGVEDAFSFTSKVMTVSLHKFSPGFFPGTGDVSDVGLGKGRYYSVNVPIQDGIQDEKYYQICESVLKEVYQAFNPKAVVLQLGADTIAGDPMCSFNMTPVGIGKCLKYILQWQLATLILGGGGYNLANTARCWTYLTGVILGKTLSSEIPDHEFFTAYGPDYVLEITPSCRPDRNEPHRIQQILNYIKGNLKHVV
Nature of the series: Inhibition of HDAC8 (unknown origin).

Another series concerns the target Histone deacetylase 2 (Homo sapiens, UniProt Q92769). The series is described as follows: Inhibition of HDAC2 (unknown origin).

The structures appear in SMILES notation. Where only a bound is given, the exact number is not on record here.

Chain of Histone deacetylase 2 (Q92769 whole entry): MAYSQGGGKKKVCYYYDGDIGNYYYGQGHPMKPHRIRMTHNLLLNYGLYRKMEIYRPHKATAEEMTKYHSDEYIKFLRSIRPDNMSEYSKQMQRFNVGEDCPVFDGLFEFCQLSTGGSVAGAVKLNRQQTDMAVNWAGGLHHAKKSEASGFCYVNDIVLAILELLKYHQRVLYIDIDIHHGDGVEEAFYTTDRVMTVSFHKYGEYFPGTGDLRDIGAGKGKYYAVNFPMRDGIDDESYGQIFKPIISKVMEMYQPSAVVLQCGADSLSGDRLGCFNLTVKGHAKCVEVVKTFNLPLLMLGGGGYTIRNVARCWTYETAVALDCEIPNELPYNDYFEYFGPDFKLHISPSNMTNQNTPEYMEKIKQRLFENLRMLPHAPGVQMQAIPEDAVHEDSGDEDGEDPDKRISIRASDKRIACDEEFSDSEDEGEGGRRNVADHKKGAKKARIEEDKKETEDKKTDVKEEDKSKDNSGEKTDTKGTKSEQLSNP
Chain of Histone deacetylase 1 (Q13547 whole entry): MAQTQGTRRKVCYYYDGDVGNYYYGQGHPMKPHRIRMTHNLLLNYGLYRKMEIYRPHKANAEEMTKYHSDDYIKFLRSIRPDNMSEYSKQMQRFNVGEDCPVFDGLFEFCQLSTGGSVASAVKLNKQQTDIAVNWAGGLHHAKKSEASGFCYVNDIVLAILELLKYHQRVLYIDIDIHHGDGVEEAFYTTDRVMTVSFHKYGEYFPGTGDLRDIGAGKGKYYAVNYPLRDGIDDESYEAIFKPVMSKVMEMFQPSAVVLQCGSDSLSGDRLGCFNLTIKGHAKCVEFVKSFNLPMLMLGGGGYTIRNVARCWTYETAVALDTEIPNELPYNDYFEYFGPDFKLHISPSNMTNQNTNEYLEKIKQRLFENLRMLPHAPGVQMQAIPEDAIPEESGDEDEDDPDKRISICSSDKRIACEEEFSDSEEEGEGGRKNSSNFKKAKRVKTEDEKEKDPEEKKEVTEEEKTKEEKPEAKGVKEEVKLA

In the case of `CCC(=O)CCCCC[C@H](NC(=O)[C@H]1CC12CCN(C)CC2)c1[nH]c(-c2ccc(F)cc2)nc1C#N`, half-maximal inhibition against Histone deacetylase 1 (IC50) required 3.8 nM. Also, the Papp in series [1] was 1.7 ×10⁻⁶ cm/s. In series [2], this compound gave a CL free of 244 mL/min/kg. The same compound registered a bioavailability in [3] of 1%. Besides, the 50% effective concentration (EC50) in series [4] came out at 233 nM; in series [5] it was 409 nM. The compound further had a Vdu in series [6] of 40 L/kg. Moreover, the half-life in series [7] was 4 h.
For the compound `CCC(=O)CCCCC[C@H](NC(=O)C1CN(C)C1)c1[nH]c(-c2ccccc2)nc1C(N)=O`, the half-inhibitory concentration (IC50) against Histone deacetylase 1 was 1.9 nM; on Histone deacetylase 3, 2.5 nM; in series [8], 9830 nM; on Histone deacetylase 8, 5420 nM; against Histone deacetylase 2, 18.1 nM. For the same compound, in [1], the Papp was found to be 1.1 ×10⁻⁶ cm/s. Further, the CL free in series [2] came out at 166 mL/min/kg. The compound also had a bioavailability in [3] of 0%. The EC50 in series [4] is 294 nM; in series [5], 269 nM. In addition, the Vdu in series [6] was 45 L/kg. Also, the half-life in [7] was 6.4 h.
As for `CCC(=O)CCCCC[C@H](NC(=O)[C@H]1CC12CCN(C)CC2)c1[nH]c(-c2ccccc2F)nc1C#N`, the IC50 at Histone deacetylase 1 is 17 nM; against Histone deacetylase 3, 10.7 nM; in series [8] it was 22500 nM; at Histone deacetylase 8, 39600 nM; on Histone deacetylase 2 it was 96 nM. Besides, the EC50 is recorded as 566 nM in series [4] and 1162 nM in series [5].
With `CCC(=O)CCCCC[C@H](NC(=O)[C@H]1CC12CCN(C)CC2)c1[nH]c(-c2ccc3nn(C)cc3c2)nc1C#N`, the 50% inhibitory concentration (IC50) on Histone deacetylase 1 came out at 0.4 nM; against Histone deacetylase 3, 0.3 nM; in series [8], 9040 nM; on Histone deacetylase 8, 12400 nM; against Histone deacetylase 2, 2.1 nM. Besides, the EC50 in [4] is reported as 247 nM; in series [5], 322 nM.
Regarding `CCC(=O)CCCCC[C@H](NC(=O)c1ccon1)c1[nH]c(-c2ccc(F)cc2)nc1C#N`, the half-inhibitory concentration (IC50) against Histone deacetylase 1 was 35.6 nM; on Histone deacetylase 3 it was 12.1 nM; in [8], > 45000 nM; against Histone deacetylase 8, 16200 nM; against Histone deacetylase 2, 164 nM. In addition, the EC50 in [4] came out at 558 nM; in series [5], 2726 nM.
